Assay outcomes (PubChem)
V-ATPase pHluor = alters yeast V-ATPase proton transport; response, % at 10 µM; 0.37% of 350,000 active; AID 504577; S. cerevisiae, pHLuorin cytosolic pH fluorescence; in the data active = response mostly above about 7.3%, no sharp cut-off; inactive = mostly below about 5.4%; note: actives read high
proKLK7 act = activates the human kallikrein-7 zymogen; activation, % at 7 µM; purified proKLK7, EDANS-DABCYL substrate fluorescence; 100% is mature enzyme control, 0% vehicle; 0.9% of 370,000 active;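 active = activation above the mean of all tested compounds plus 3 SD, computed per campaign excluding outliers beyond control limits, cut at about 13% in these data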
Target sequence (P49862 whole entry, looked up): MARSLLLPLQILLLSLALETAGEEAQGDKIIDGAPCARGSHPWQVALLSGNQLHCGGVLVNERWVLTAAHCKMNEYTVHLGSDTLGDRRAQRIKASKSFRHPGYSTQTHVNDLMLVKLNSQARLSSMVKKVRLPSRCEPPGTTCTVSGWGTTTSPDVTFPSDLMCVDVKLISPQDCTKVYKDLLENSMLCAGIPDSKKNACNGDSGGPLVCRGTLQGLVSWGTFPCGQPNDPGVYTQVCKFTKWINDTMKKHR
T cell HTS = T cell immune modulators affecting CD8 T cell-vesicle binding. 2C CD8+ T cell-vesicle binding, flow cytometry; stronger effect = lower value. response (vesicle binding), % at 7 µM. 0.068% of 330,000 active. AID 2052;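 active = response, share of CD8 T cells binding vesicles, and their 90th percentile fluorescence all below set limits, cut at about 80% in these data, passing the limit was not always enough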;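 note: values below 100% mean blocked vesicle binding to the CD8+ T cells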
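Assay system: 2C TCR transgenic mouse naive CD8+ T cells, MACS-purified | Read-out: CD8+ gate FL2 mean fluorescence as % of same-row positive control | Signal: High-throughput flow cytometry with anti-B7-1 and anti-CD8 staining | Timing: Binding step 1.5 h, 37 °C, antibody labelling 20 min, ice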
MIN6 prolif-1 = inducers of beta-cell replication in MIN6 cells; 0.29% of 330,000 active; AID 2380; MIN6 cells proliferation, ATPlite luminescence, 48 h; cells starved in 0.2% serum; 100% = growth in 10% serum; proliferation, % at 10 µM;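 active = compounds whose signal lies at least 3.5 SD above the mean of all wells on their plate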
Rce1 inhib = blocks yeast Ras-converting enzyme; yeast membranes, quenched prenylated peptide cleavage fluorescence; calls only; 0.27% of 290,000 active; AID 2563;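 active = fall in fluorescence gain of 50% or more versus controls, with final raw signal at or below 3038400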
Target sequence (Q03530 whole entry, looked up): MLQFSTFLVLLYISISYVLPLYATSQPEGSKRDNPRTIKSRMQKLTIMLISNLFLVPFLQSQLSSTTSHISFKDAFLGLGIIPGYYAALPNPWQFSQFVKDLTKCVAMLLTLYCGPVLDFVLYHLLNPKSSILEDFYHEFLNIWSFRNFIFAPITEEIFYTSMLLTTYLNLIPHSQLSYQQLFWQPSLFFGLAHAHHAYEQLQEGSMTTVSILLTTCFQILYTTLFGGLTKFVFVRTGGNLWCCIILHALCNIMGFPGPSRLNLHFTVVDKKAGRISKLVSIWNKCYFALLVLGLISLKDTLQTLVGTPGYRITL
CR mimetic SO = yeast age-related superoxide inhibition as caloric restriction mimetic | S. cerevisiae aged cells, superoxide DHE fluorescence; stronger effect = lower value | superoxide response (% of plate mean), % at 10 µM | 0.18% of 330,000 active | AID 2690;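 active = superoxide response under a set limit, about three screen SD below normal, cut at about 65% in these data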;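 note: yeast aged for seven days with compound at 30 °C before DHE staining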
MIN6 prolif-2 = MIN6 beta-cell replication induction, confirmed; proliferation increase, % at 50 µM; 920 tested, under 10 active; shares compounds with MIN6 prolif-1; MIN6 beta-cell proliferation, ATPlite luminescence, 48 h; cells kept in 0.2% serum; scaled between 0.2% and 10% serum;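 active = proliferation increase above 40% at any of the four tested concentrations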
A number is an active result; . = inactive; / = not tested or not shown; + = active, no number; ! = a repeat was not active. The list is not random: actives were taken first. Their share in the collection is about 1.9%.

SMILES	V-ATPase pHluor	proKLK7 act	T cell HTS	MIN6 prolif-1	Rce1 inhib	CR mimetic SO	others
COc1ccc(N2C(=O)NC(=O)/C(=C\c3ccc([N+](=O)[O-])s3)C2=O)cc1	102.3	.	.	.	.	.
C[C@@H]1CN([C@H](C)CO)C(=O)CCCn2nncc2CO[C@@H]1CN(C)C(=O)Oc1ccc2ccccc2c1	.	.	/	/	/	/
CN/C=C(/Cl)P(=O)(OC(C)C)OC(C)C	.	.	.	.	.	.
CCN(CC)c1ccc(N=Cc2c(O)n(-c3ccccc3)c(=O)[nH]c2=O)cc1	.	.	.	.	.	.
Cc1cc(OCC(=O)N2CCCN(C)CC2)ccc1Cl	.	.	.	.	.	.
CC(C)OCCCNC(=O)c1c(N)n(CC2CCCO2)c2nc3ccccc3nc12 (centres undefined)	/	.	.	.	+	.
CCOC(=O)[C@@H]1[C@H]2COc3ccc(Br)cc3[C@@H]2N2C(=O)N(c3cccc(C)c3)C(=O)[C@]12C	.	.	.	.	+	.
Cc1cccc(C)c1-n1nnnc1C(c1cccs1)N1CCC2(CC1)C(=O)NCN2c1ccccc1 (centres undefined)	/	.	/	/	/	/
O=C1NC(=O)N(Cc2ccc(F)cc2)C(=O)/C1=C\c1ccc(N2CCCC2)cc1	.	.	.	.	.	.
C[n+]1ccc(-c2ccccc2)c2ccccc21	.	.	.	.	+	.
COc1ccccc1N1C(=O)NC(=O)/C(=C\c2cnn(-c3ccccc3)c2)C1=O	.	.	.	.	.	.
CN(C)c1ccc(/C=C/c2cc[n+](C)c3ccccc23)cc1	.	.	/	/	/	/
CCOc1ccc(C2C(C#N)=C(N)Oc3c2c(=O)oc2ccccc32)cc1 (centres undefined)	.	.	.	.	+	.
CC12CCC(=O)CC1CCC1C2C(=O)CC2(C)C1CCC2(C)O (centres undefined)	.	.	/	/	/	/
CCCCn1c(=O)c(C=Nc2cccnc2Cl)c(O)n(CCCCl)c1=O	.	.	.	.	+	.
COc1ccc2nc(-c3ccc(CN4CCC(n5nnc6ccccc65)CC4)cc3)c(-c3ccccc3)nc2c1	/	.	/	/	/	/
Cn1c(O)c(/C=C2\C=Nc3ccccc32)c(=O)n(C)c1=O	.	.	.	.	.	.
CN(C)CCNC(=O)c1cccn(Cc2cc(C(F)(F)F)cc(C(F)(F)F)c2)c1=O	.	.	.	.	+	.
CN1CCN(c2nc3ccccc3o2)CC1	.	.	.	7.3	.	.	MIN6 prolif-2=.
Cc1cc(/C=C2\C(=O)NC(=O)N(c3ccc(Br)cc3)C2=O)c(C)n1-c1cc(C(=O)O)cc(C(=O)O)c1	.	.	.	.	.	.
O=C1NC(=S)N(c2ccccc2)C(=O)/C1=C/c1ccco1	7.6	.	.	.	.	.
O=C1NC2NC(=O)N([N+](=O)[O-])C2N1 (centres undefined)	.	.	.	.	.	.
CC(=O)c1c(O)n(-c2cccc(Cl)c2)c(=O)[nH]c1=O (tested in a mixture with another compound)	.	.	.	.	.	.
C=CCn1c(O)c(C(CC)=Nc2ccc(N(CC)CC)cc2)c(=O)[nH]c1=O	.	.	.	.	+	.
COc1cc(C=NNC(=S)Nc2ccc(S(=O)(=O)N3CCCCC3)cc2)cc(OC)c1OC	.	.	/	/	/	/
SMILES	V-ATPase pHluor	proKLK7 act	T cell HTS	MIN6 prolif-1	Rce1 inhib	CR mimetic SO	others
N=c1c2c(n(Cc3ccc(Cl)cc3Cl)c3c1CCC3)CCCC2	12.5	/	.	.	.	.
O=C1NC(=O)N(Cc2ccc(F)cc2)C(=O)/C1=C\c1ccc([N+](=O)[O-])s1	101.2	.	.	.	.	.
O=C(O)CC[N+](=O)[O-]	.	.	.	.	.	.
COc1ccc2c3c([nH]c2c1)[C@H](C=C(C)C)N1C(=O)[C@@H]2CCCN2C(=O)[C@@H]1C3	/	.	/	/	/	/
COc1ccc(N2C(=O)NC(=O)/C(=C/c3ccc([N+](=O)[O-])s3)C2=O)cc1	100.5	.	.	.	.	.
C=CCn1c(=O)c(C=Nc2cccc([N+](=O)[O-])c2)c(O)n(CCCC)c1=O	.	.	.	.	.	.
O=C(O)c1cccc(N=Nc2c(O)[nH]c(=O)[nH]c2=O)c1	.	.	46.8	.	.	.
Clc1ccc(COC(Cn2ccnc2)c2ccc(Cl)cc2Cl)c(Cl)c1 (centres undefined)	.	.	0.0!	.	.	.
O=C(NC(Cc1ccccc1)P(=O)(O)Oc1ccccc1)OCc1ccccc1 (centres undefined)	/	.	/	/	/	/
COc1cccc(N2C(=O)NC(=O)/C(=C/c3ccc([N+](=O)[O-])s3)C2=O)c1	111.5	.	.	.	.	.
Clc1ccc(C[n+]2c(-c3ccccc3)cc(-c3ccccc3)cc2-c2ccccc2)cc1	.	.	.	.	+	.
COC(=O)C1=C(N)Oc2c(c(=O)oc3ccccc23)C1c1cccnc1 (centres undefined)	27.1	.	.	.	.	.
COc1ccccc1N1C(=O)NC(=O)/C(=C/c2ccc([N+](=O)[O-])s2)C1=O	125.3	.	.	.	.	.
CC(C)n1c(O)c(C2c3cc(Cl)ccc3Oc3[nH]c(=O)n(C(C)C)c(=O)c32)c(=O)[nH]c1=O (centres undefined)	17.5	/	/	/	.	/
O=C(NC1CCCCC1)N1C[C@H]2C[C@@H](C1)c1cccc(=O)n1C2	.	.	.	.	.	.
S=C1CN=C(c2ccccc2)c2cc(Cl)ccc2N1	25.0	.	.	.	.	.
O=C(Nc1ccccc1)c1c(O)[nH]c(=O)[nH]c1=O	.	.	.	.	.	.
COc1ccc(-c2cc(=O)c3c(OC)c(OC)c(OC)cc3o2)cc1	.	.	.	9.3	.	.	MIN6 prolif-2=.
CC[C@@]1(O)C(=O)OCc2c1cc1n(c2=O)Cc2cc3ccccc3nc2-1	/	/	.	/	.	.
CC(=O)OCC[N+](C)(C)C	.	.	.	.	+!	.
CCn1c(=O)cc(OCC(=O)N2CCC3(CC2)OCCO3)c2ccccc21	.	.	.	.	.	.
Cn1c(=O)[nH]c2nncnc2c1=O	.	.	.	.	.	59.5
N#CC1=C(N)Oc2c(c(=O)oc3ccccc23)C1c1ccncc1 (centres undefined)	.	.	.	.	/	.
COc1ccc(CN2C(=O)NC(=O)/C(=C/c3ccc([N+](=O)[O-])s3)C2=O)cc1	132.8	.	.	.	.	.
C=CCn1c(O)c(C(CC)=NCc2ccco2)c(=O)[nH]c1=O	.	.	.	6.2	.	.	MIN6 prolif-2=.
CC(=O)Nc1cc(C(=O)N2CCC3(CC2)OCCO3)ccc1S(=O)(=O)c1ccc(C)cc1	.	.	.	.	.	.
